Assay results from ChEMBL document CHEMBL1124072, “1,2,4-Trioxanes as potential antimalarial agents” (J Med Chem, 1988).
Values after ≈ are worked out from the molar mass of the structure shown.

tested on: Plasmodium falciparum; test: In vitro EC50 against chloroquine susceptible Plasmodium falciparum by [3H]hypoxanthine incorporation; type: functional, organism-based
Summary of the method: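 Chloroquine-susceptible P. falciparum cultured in vitro and tested by the Desjardins method. Inhibition of parasite [3H]hypoxanthine uptake is the read-out. The value is the concentration (ng/mL) giving 50% inhibition of uptake.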

Row | Structure (SMILES) | IC50
1 | CC(C[C@@]12C=C[C@]3(OO1)C(C)(C)CCC[C@@]3(C)O2)OC(=O)c1ccccc1 (stereo partly specified) | 0.733 µg/mL (≈ 1.97 µM)
2 | COC(=O)C[C@@]12C=C[C@]3(OO1)C(C)(C)CCC[C@@]3(C)O2 | 0.096 µg/mL (≈ 0.34 µM)
3 | COC(=O)C[C@@]12CC[C@]3(OO1)C(C)(C)CCC[C@@]3(C)O2 | 0.083 µg/mL (≈ 0.292 µM)
4 | CC(C[C@@]12CC[C@]3(OO1)C(C)(C)CCC[C@@]3(C)O2)OC(=O)c1ccccc1 (stereo partly specified) | 0.0239 µg/mL (≈ 0.0638 µM)
5 | CC1(C)CCC[C@@]2(C)O[C@]3(C)CC[C@]12OO3 | 1.35 µg/mL (≈ 5.97 µM)
6 | C[C@H](C[C@@]12C=C[C@]3(OO1)C(C)(C)CCC[C@@]3(C)O2)OC(=O)c1ccccc1 | 0.789 µg/mL (≈ 2.12 µM)
7 | C[C@@H](O)C[C@@]12CC[C@]3(OO1)C(C)(C)CCC[C@@]3(C)O2 | 0.389 µg/mL (≈ 1.44 µM)
8 | CC1(C)CCC[C@@]2(C)O[C@]3(C)C=C[C@]12OO3 | > 1.2 µg/mL
9 | C[C@@H](O)C[C@@]12C=C[C@]3(OO1)C(C)(C)CCC[C@@]3(C)O2 | 4.93 µg/mL (≈ 18.4 µM)
10 | C[C@H](C[C@@]12CC[C@]3(OO1)C(C)(C)CCC[C@@]3(C)O2)OC(=O)c1ccccc1 | 1.12 µg/mL (≈ 2.99 µM)
11 | C[C@@H]1CC[C@H]2[C@@H](C)C(=O)O[C@@H]3O[C@@]4(C)CC[C@@H]1[C@]32OO4 [ARTEMISININ] | 0.00113 µg/mL (≈ 0.004 µM)
